Series [1] relates to HepG2. Briefly: Induction of apoptosis in human HepG2 cells assessed as early apoptotic cells at 6 uM after 24 hrs by Annexin V-FITC/ propidium iodide staining based flow cytometry (reference value: 6.5%). Format: functional. For orientation: Flow cytometry measures light scatter and fluorescence of single cells or particles in a stream.
The test system of series [2] is HepG2. Briefly: Induction of apoptosis in human HepG2 cells assessed as live cells at 6 uM after 24 hrs by Annexin V-FITC/ propidium iodide staining based flow cytometry (reference value: 91.31%). Format: functional.
Series [3] concerns HepG2. Briefly: Downregulation of Bcl2 protein expression in human HepG2 cells at 6 to 10 uM after 12 hrs by Western blot analysis. Format: functional, cell-based. A general note: A western blot detects proteins with antibodies after separation by electrophoresis.
For series [4], the system named is HepG2. In words: Cell cycle arrest in human HepG2 cells assessed as accumulation at G1-phase at 10 uM after 48 hrs by propidium iodide staining based flow cytometry (reference value: 50.47%). The format is functional.
Series [5] relates to HepG2. In words: Induction of apoptosis in human HepG2 cells assessed as live cells at 10 uM after 24 hrs by Annexin V-FITC/ propidium iodide staining based flow cytometry (reference value: 91.31%). The format is functional.
Series [6] concerns HepG2. In words: Induction of apoptosis in human HepG2 cells assessed as pycnosis at 6 to 10 uM after 12 hrs by acridine orange/ethidium bromide staining based fluorescence microscopic method. The format is functional, cell-based. In short, it runs like this: (§1)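 HepG2 cells stained with acridine orange/ethidium bromide and examined by fluorescence microscopy; nuclei scored as yellow/green or orange, with pycnosis, membrane blebbing and cell budding taken as apoptotic morphology.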

For series [7], the system named is HepG2. In words: Upregulation of p21 protein expression in human HepG2 cells at 6 to 10 uM after 12 hrs by Western blot analysis. The format is functional, cell-based. In short, it runs like this:
(§2)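 HepG2 cell lysates after compound treatment analyzed by western blot for the target protein, compared with untreated negative control.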

For series [8], the system named is HepG2. In words: Induction of apoptosis in human HepG2 cells assessed as necrotic cells at 6 uM after 24 hrs by Annexin V-FITC/ propidium iodide staining based flow cytometry (reference value: 0.28%). The format is functional.
Series [9] relates to HepG2. In words: Induction of apoptosis in human HepG2 cells assessed as early apoptotic cells at 10 uM after 24 hrs by Annexin V-FITC/ propidium iodide staining based flow cytometry (reference value: 6.5%). Format: functional.
In series [10] the test system is HepG2. Briefly: Downregulation of Cyclin-B1 protein expression in human HepG2 cells at 6 to 10 uM after 12 hrs by Western blot analysis. The format is functional, cell-based.
In series [11] the test system is HepG2. In words: Cell cycle arrest in human HepG2 cells assessed as accumulation at S-phase at 10 uM after 48 hrs by propidium iodide staining based flow cytometry (reference value: 30.49%). The format is functional.
In series [12] the test system is HepG2. In words: Upregulation of caspase-3 protein expression in human HepG2 cells at 6 to 10 uM after 12 hrs by Western blot analysis. The format is functional, cell-based. In short, it runs like this:
as §2

The test system of series [13] is HepG2. Briefly: Induction of apoptosis in human HepG2 cells after 24 hrs by Annexin V-FITC/ propidium iodide staining based flow cytometry. The format is functional, cell-based.
Series [14] concerns HepG2. In words: Induction of apoptosis in human HepG2 cells assessed as membrane blebbing at 6 to 10 uM after 12 hrs by acridine orange/ethidium bromide staining based fluorescence microscopic method. Format: functional, cell-based. In short, it runs like this: as §1
The test system of series [15] is HepG2. In words: Cell cycle arrest in human HepG2 cells assessed as accumulation at S-phase at 8 uM after 48 hrs by propidium iodide staining based flow cytometry (reference value: 30.49%). Format: functional.
The test system of series [16] is HepG2. In words: Induction of apoptosis in human HepG2 cells assessed as late apoptotic cells at 8 uM after 24 hrs by Annexin V-FITC/ propidium iodide staining based flow cytometry (reference value: 1.91%). The format is functional.
The subject of series [17] is HepG2. Briefly: Induction of apoptosis in human HepG2 cells assessed as necrotic cells at 10 uM after 24 hrs by Annexin V-FITC/ propidium iodide staining based flow cytometry (reference value: 0.28%). The format is functional.
Series [18] has as its system HepG2. In words: Upregulation of Bax protein expression in human HepG2 cells at 6 to 10 uM after 12 hrs by Western blot analysis. Format: functional, cell-based. In short, it runs like this: as §2
Series [19] has as its system HepG2. In words: Upregulation of p27 protein expression in human HepG2 cells at 6 to 10 uM after 12 hrs by Western blot analysis. The format is functional, cell-based. Put shortly:
as §2

Series [20] concerns HepG2. Briefly: Induction of apoptosis in human HepG2 cells assessed as cell budding at 6 to 10 uM after 12 hrs by acridine orange/ethidium bromide staining based fluorescence microscopic method. Format: functional.
Series [21] has as its system HepG2. In words: Induction of ROS in human HepG2 cells at 6 to 10 uM by DAPI staining based fluorescence microscopic method. The format is functional, cell-based.
Series [22] concerns HepG2. In words: Induction of apoptosis in human HepG2 cells assessed as necrotic cells at 8 uM after 24 hrs by Annexin V-FITC/ propidium iodide staining based flow cytometry (reference value: 0.28%). Format: functional.
Series [23] relates to HepG2. Briefly: Induction of ROS in human HepG2 cells at 6 to 10 uM by DCFH-DA staining based fluorescence microscopic method. Format: functional, cell-based.
For series [24], the system named is HepG2. Briefly: Downregulation of CDK1 protein expression in human HepG2 cells at 6 to 10 uM after 12 hrs by Western blot analysis. The format is functional, cell-based.
Series [25] has as its system Mus musculus. In words: Upregulation of Bax protein expression in tumor tissues of Balb/c nude mouse xenografted with human NCI-H460 cells at 25 to 50 mg/kg, ip bid for 13 days measured on day 14 by Western blot analysis. Format: functional, organism-based. In short, it runs like this:
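Tumors from NCI-H460 xenografted BALB/c nude mice (25 or 50 mg/kg, vehicle 5% DMSO in saline) collected at day 14; protein levels in tumor tissue determined by western blot versus vehicle control.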

For series [26], the system named is HepG2. Briefly: Induction of apoptosis in human HepG2 cells assessed as late apoptotic cells at 6 uM after 24 hrs by Annexin V-FITC/ propidium iodide staining based flow cytometry (reference value: 1.91%). Format: functional.
The subject of series [27] is BEL-7404 tumor cell line. In words: Cell cycle arrest in human Bel7404 cells assessed as accumulation at S-phase at 9 uM after 48 hrs by propidium iodide staining based flow cytometry (reference value: 22%). Format: functional.
Series [28] relates to Mus musculus. In words: Toxicity in Balb/c nude mouse xenografted with human Bel7404 cells assessed as change in body weight at 25 to 50 mg/kg, ip bid for 20 days. The format is organism-based. As to conditions: in vivo, 480 h. Background: A xenograft is tissue or cells of one species grown in another, often human tumour cells in immunodeficient mice.
In series [29] the test system is BEL-7404 tumor cell line. In words: Antitumor activity against human Bel7404 cells xenografted in Balb/c nude mouse assessed as induction of necrosis at 25 to 50 mg/kg, ip for 20 days measured on day 21 post last dose by hematoxylin and eosin staining based microscopic method. The format is functional, organism-based.
Series [30] deals with Mus musculus. Briefly: Downregulation of caspase-9 protein expression in tumor tissues of Balb/c nude mouse xenografted with human Bel7404 cells at 25 to 50 mg/kg, ip bid for 20 days measured on day 21 by Western blot analysis. Format: functional, organism-based.
Series [31] has as its system BEL-7404 tumor cell line. In words: Antitumor activity against human Bel7404 cells xenografted in Balb/c nude mouse assessed as relative tumor volume increment rate at 50 mg/kg, ip bid for 20 days measured on day 21 post last dose relative to control. The format is functional.
The subject of series [32] is BEL-7404 tumor cell line. In words: Cell cycle arrest in human Bel7404 cells assessed as accumulation at G2-phase at 9 uM after 48 hrs by propidium iodide staining based flow cytometry (reference value: 18.84%). Format: functional.
Series [33] deals with Mus musculus. In words: Downregulation of PARP protein expression in tumor tissues of Balb/c nude mouse xenografted with human Bel7404 cells at 25 to 50 mg/kg, ip bid for 20 days measured on day 21 by Western blot analysis. Format: functional, organism-based.
Series [34] concerns Mus musculus. Briefly: Upregulation of Bax protein expression in tumor tissues of Balb/c nude mouse xenografted with human Bel7404 cells at 25 to 50 mg/kg, ip bid for 20 days measured on day 21 by Western blot analysis. The format is functional, organism-based.

Activity calls are given as the source filed them. No cut-off for these calls is given here.

Among the data in ChEMBL document CHEMBL4270594, “Design, synthesis and pharmacological evaluation of new 3-(1H-benzimidazol-2-yl)quinolin-2(1H)-one derivatives as potential antitumor agents” (Eur J Med Chem, 2018) are Activity and T/C values, retold here.

Consider `O=c1[nH]c2ccccc2cc1-c1nc2cc(Cl)ccc2[nH]1`, for which the Activity worked out at 20.22% in the series on HepG2 [1]; 68.62% with HepG2 [2]; 23.66% with HepG2 [4]; 37.3% in the series on HepG2 [5]; 0.76% in the series on HepG2 [8]; 45.57% with HepG2 [9]. Moreover, the Activity is 27.24% in the series on HepG2 [11]; “Dose-dependent effect” in the series with HepG2 [13]; 29.19% with HepG2 [15]; 10.42% with HepG2 [16]; 0.45% with HepG2 [17]; 0.32% in the series with HepG2 [22]. In addition, the Activity with HepG2 [26] was 10.4%. Also, the result in the series on HepG2 [3], in the series with HepG2 [6], in the series on HepG2 [7], in the series on HepG2 [10], in the series with HepG2 [12] and in the series with HepG2 [14] was Active. Also, the result in the series with HepG2 [18], with HepG2 [19], with HepG2 [20], in the series with HepG2 [21], in the series with HepG2 [23] and in the series with HepG2 [24] was Active. For the same compound, the result with Mus musculus [25] was Active.

The T/C is the ratio of treated to control. Turning to `O=c1[nH]c2cc3c(cc2cc1-c1nc2cc(Cl)ccc2[nH]1)OCO3`, the Activity is on record as 23.66% in the series on BEL-7404 tumor cell line [27], “Non-Toxic” in the series on Mus musculus [28] and 30.58% in the series on BEL-7404 tumor cell line [32]. For the same compound, the outcome in the series with BEL-7404 tumor cell line [29], in the series on Mus musculus [30] and with Mus musculus [33] was Active. For the same compound, the T/C in the series with BEL-7404 tumor cell line [31] came out at 44.8%. Further, in the series with Mus musculus [34], the outcome was inactive.
